Data as given in ChEMBL document CHEMBL1131075, “New aza-dipeptide analogues as potent and orally absorbed HIV-1 protease inhibitors: candidates for clinical development” (J Med Chem, 1998).

How the values were obtained:
[1] = molecular target: Human immunodeficiency virus type 1 protease (Human immunodeficiency virus 1) (UniProt Q72874); assay: Concentration required to inhibit 50% of RT production in HIV-1/MN-infected MT-2 cells.; type: functional, cell-based; settings: MT2
Method in brief: (§1)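 HIV-1/MN virus stocks taken from culture supernatant of chronically infected H9/HIV-1/MN cells and used to infect MT-2 cells. Antiviral effect read out as percent reduction of reverse transcriptase activity. ED50 and ED90 are the concentrations giving 50% and 90% inhibition of RT production. Values are averages of at least three determinations.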

[2] = molecular target: Human immunodeficiency virus type 1 protease (Human immunodeficiency virus 1) (UniProt Q72874); assay: concentration of compound required to inhibit 90% of RT production in HIV-1/MN-infected MT-2 cells.; type: functional, cell-based; settings: MT2; method in brief: as §1
[3] = test system: Mus musculus; assay: Drug concentration in blood sample was analyzed by reversed phase HPLC 30 min (c30) after oral application of 120 mg/kg in a standardized formulation; type: functional
Method in brief: (§2)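 Female Balb/c mice with free access to food and water, dosed by gavage at 120 mg/kg. Compound dissolved in DMSO at 240 mg/mL, then diluted 1:20 with aqueous 20% hydroxypropyl-β-cyclodextrin, giving a suspension. Four mice per time point; heart blood taken at 30 and 90 min. Plasma deproteinated with acetonitrile and quantified by reversed-phase HPLC-UV against a plasma calibration curve.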

[4] = test system: Mus musculus; assay: Drug concentration in blood sample was analyzed by reversed phase HPLC 30 min (c90) after oral application of 120 mg/kg in a standardized formulation; type: functional; settings: in the assay text read “90 min” for “30 min”; method in brief: as §2
[5] = test system: Human immunodeficiency virus 1; assay: Antiviral activity against HIV-1 protease inhibitor-resistant strain(CGP 61755 resistant) of the HI virusMutant: K45I,A71Tmix,L76F,I84Vmix); type: functional
Method in brief: (§3)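 CEM-SS cells were infected with each HIV-1 strain (MOI 0.001-0.005) for 4 h at 37 °C, then washed and plated at 20 000 cells/well with serial 3-fold compound dilutions in triplicate at 37 °C, 5% CO2. Compound was kept at constant final concentration through cell splitting on day 4 and medium replacement on day 7. Supernatant RT activity was assayed on days 4, 7 and 10. Value is the lowest concentration giving total inhibition of replication until day 10, averaged over at least three determinations.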

[6] = test system: Human immunodeficiency virus 1; assay: Antiviral activity against HIV-1 protease inhibitor-resistant strain(indinavir resistant) of the HI virus(L10R,M46I,L63P,V82T,I84V); type: functional; method in brief: as §3
[7] = test system: Human immunodeficiency virus 1; assay: Antiviral activity against HIV-1 protease inhibitor-resistant strain(saquinavir resistant) of the HI virus.(Mutant: G48V,L90M); type: functional; method in brief: as §3
[8] = test system: Human immunodeficiency virus 1; assay: Antiviral activity against HIV-1 protease inhibitor-resistant strain(Wild type) of the HI virus; type: functional; method in brief: as §3
[9] = test system: Human immunodeficiency virus 1; assay: Antiviral activity against HIV-1 protease inhibitor-resistant strain(CGP 61755 resistant) of the HI virus(Mutant: V32I,M46I,L63P,I84A); type: functional; method in brief: as §3
[10] = test system: Human immunodeficiency virus 1; assay: Antiviral activity against HIV-1 protease inhibitor-resistant strain(indinavir resistant)of the HI virus(L10R,M46I,L63P,V82T,I84V); type: functional; method in brief: as §3
[11] = test system: Human immunodeficiency virus 1; assay: Antiviral activity against HIV-1 protease inhibitor-resistant strain(CGP 61755 resistant)of the HI virus(Mutant: V32I,M46I,L63P,I84A); type: functional; method in brief: as §3
[12] = test system: Human immunodeficiency virus 1; assay: Antiviral activity against HIV-1 protease inhibitor-resistant strain(CGP 61755 resistant)of the HI virusMutant: K45I,A71Tmix,L76F,I84Vmix); type: functional; method in brief: as §3

| SMILES | ED50 [1] [nM] | ED90 [2] [nM] | c30 [3] [µM] | c90 [4] [µM] | ED [5] [µM] | ED [6] [µM] | ED [7] [µM] | ED [8] [µM] | ED [9] [µM] | ED [10] [µM] | ED [11] [µM] | ED [12] [µM] |
| --- | --- | --- | --- | --- | --- | --- | --- | --- | --- | --- | --- | --- |
| COC(=O)N[C@H](C(=O)N[C@@H](Cc1ccccc1)[C@@H](O)CN(Cc1ccc(-c2nccs2)cc1)NC(=O)[C@@H](NC(=O)OC)C(C)(C)C)C(C)(C)C | 0.5 | 3 | 9.1 | 10.2 | 0.3 | 0.1 | 0.004 | 0.01 |  |  |  |  |
| COC(=O)N[C@H](C(=O)N[C@@H](Cc1ccccc1)[C@@H](O)CN(Cc1ccc(-c2nnn(C)n2)cc1)NC(=O)[C@@H](NC(=O)OC)C(C)(C)C)C(C)(C)C | 0.8 | 10 | 20.3 | 14.7 | 0.9 | 0.1 | 0.01 | 0.01 |  |  |  |  |
| CCOC(=O)N[C@H](C(=O)NN(Cc1ccc(-c2ccccn2)cc1)C[C@H](O)[C@H](Cc1ccccc1)NC(=O)[C@@H](NC(=O)OC)C(C)C)C(C)C | 5.4 | 30 | 0.5 | 0.2 |  |  |  |  |  |  |  |  |
| CCOC(=O)N[C@H](C(=O)N[C@@H](Cc1ccccc1)[C@@H](O)CN(CC1CCCCC1)NC(=O)[C@@H](NC(=O)OCC)C(C)C)C(C)C | 55 | 1000 | 6.7 | 7.8 |  |  |  |  |  |  |  |  |
| COC(=O)N[C@H](C(=O)N[C@@H](Cc1ccccc1)[C@@H](O)CN(Cc1ccc(-c2ccccc2)cc1)NC(=O)[C@@H](NC(=O)OC)C(C)C)C(C)C | 1.8 | 10 | <0.1 | 0.3 |  |  |  |  |  |  |  |  |
| COC(=O)N[C@H](C(=O)N[C@@H](Cc1ccccc1)[C@@H](O)CN(CCC(C)C)NC(=O)[C@@H](NC(=O)OC)C(C)C)C(C)C | 2.7 | 30 | <0.2 | 0.4 |  |  |  |  |  |  |  |  |
| COC(=O)N[C@H](C(=O)N[C@@H](Cc1ccccc1)[C@@H](O)CN(Cc1ccc(-c2ccccn2)cc1)NC(=O)[C@@H](NC(=O)OC)C(C)(C)C)C(C)(C)C [ATAZANAVIR] | 1.4 | 3 | 21.8 | 31.8 | 0.3 | 0.03 | 0.004 | 0.01 | 0.3 |  |  |  |
| COC(=O)N[C@H](C(=O)N[C@@H](Cc1ccccc1)[C@@H](O)CN(Cc1ccc(-c2ccccc2)cc1)NC(=O)[C@@H](NC(=O)OC)C(C)(C)C)C(C)(C)C | 0.7 | 3 | 5.5 | 4.9 |  |  | 0.01 | 0.01 |  | 0.1 | 0.9 | 0.3 |
| COC(=O)N[C@H](C(=O)N[C@@H](Cc1ccccc1)[C@@H](O)CN(Cc1ccc(-c2nnn(C(C)(C)C)n2)cc1)NC(=O)[C@@H](NC(=O)OC)C(C)(C)C)C(C)(C)C | 0.8 | 3 | 4.2 | 4.6 |  |  |  |  |  |  |  |  |
| CCC(C)[C@H](NC(=O)OC)C(=O)N[C@@H](Cc1ccccc1)[C@@H](O)CN(Cc1ccc(-c2ccccn2)cc1)NC(=O)[C@@H](NC(=O)OC)C(C)C (stereo partly specified) | 2.8 | 10 | 0.4 | 0.3 |  |  |  |  |  |  |  |  |
| CCN(CC)c1ccc(CN(C[C@H](O)[C@H](Cc2ccccc2)NC(=O)[C@@H](NC(=O)OC)C(C)(C)C)NC(=O)[C@@H](NC(=O)OC)C(C)(C)C)cc1 | 1.6 | 10 | 11.8 | 7.6 |  |  |  |  |  |  |  |  |

The next lines start with results.

| ED50 [1] [nM] | ED90 [2] [nM] | SMILES | c30 [3] [µM] | c90 [4] [µM] | ED [5] [µM] | ED [6] [µM] | ED [7] [µM] | ED [8] [µM] | ED [9] [µM] | ED [10] [µM] | ED [11] [µM] | ED [12] [µM] |
| --- | --- | --- | --- | --- | --- | --- | --- | --- | --- | --- | --- | --- |
| 1.2 | 3 | CCOC(=O)N[C@H](C(=O)NN(Cc1ccc(-c2cncs2)cc1)C[C@H](O)[C@H](Cc1ccccc1)NC(=O)[C@@H](NC(=O)OC)C(C)(C)C)C(C)C | 1.4 | 1.4 |  |  |  |  |  |  |  |  |
| 5.6 | 30 | COC(=O)N[C@H](C(=O)N[C@@H](Cc1ccccc1)[C@@H](O)CN(Cc1ccc(-c2cncs2)cc1)NC(=O)[C@@H](NC(=O)OC)C(C)C)C(C)C | 1.8 | 0.1 |  |  |  |  |  |  |  |  |
| 1.5 | 3 | COC(=O)N[C@H](C(=O)N[C@@H](Cc1ccccc1)[C@@H](O)CN(Cc1ccc(-c2ccccc2)cc1)NC(=O)[C@@H](NC(=O)OC)C(C)(C)C)C(C)C | 6.3 | 5.4 |  |  |  |  |  |  |  |  |
| 2.1 | 10 | COC(=O)N[C@H](C(=O)N[C@@H](Cc1ccccc1)[C@@H](O)CN(Cc1ccc(-c2nccs2)cc1)NC(=O)[C@@H](NC(=O)OC)C(C)(C)C)C(C)C | 17.5 | 14.9 |  |  |  |  |  |  |  |  |
| 2.6 | 10 | COC(=O)N[C@H](C(=O)NN(Cc1ccc(-c2ccccn2)cc1)C[C@H](O)[C@H](Cc1ccccc1)NC(=O)[C@@H](NC(=O)OC)C(C)(C)C)C(C)C | 15.3 | 13.3 |  |  |  |  |  |  |  |  |
| 1.9 | 10 | COC(=O)N[C@H](C(=O)NN(Cc1ccc(-c2cncs2)cc1)C[C@H](O)[C@H](Cc1ccccc1)NC(=O)[C@@H](NC(=O)OC)C(C)(C)C)C(C)C | 8.5 | 5.7 |  |  |  |  |  |  |  |  |
| 0.8 | 3 | COC(=O)N[C@H](C(=O)N[C@@H](Cc1ccccc1)[C@@H](O)CN(Cc1ccc(-c2cncs2)cc1)NC(=O)[C@@H](NC(=O)OC)C(C)(C)C)C(C)(C)C | 12.6 | 9.9 |  |  |  |  |  |  |  |  |
| 2 | 10 | COC(=O)N[C@H](C(=O)N[C@@H](Cc1ccccc1)[C@@H](O)CN(Cc1ccc(-c2ccccn2)cc1)NC(=O)[C@@H](NC(=O)OC)C(C)(C)C)C(C)C | 13.8 | 12.7 |  |  |  |  |  |  |  |  |
| 1.4 | 10 | COC(=O)N[C@H](C(=O)N[C@@H](Cc1ccccc1)[C@@H](O)CN(Cc1ccc(-c2cncs2)cc1)NC(=O)[C@@H](NC(=O)OC)C(C)(C)C)C(C)C | 8.5 | 4.4 |  |  |  |  |  |  |  |  |
| 0.7 | 3 | COC(=O)N[C@H](C(=O)NN(Cc1ccc(-c2ccccc2)cc1)C[C@H](O)[C@H](Cc1ccccc1)NC(=O)[C@@H](NC(=O)OC)C(C)(C)C)C(C)C | 0.6 | 1.1 |  |  |  |  |  |  |  |  |
| 7.4 | 30 | COC(=O)N[C@H](C(=O)N[C@@H](Cc1ccccc1)[C@@H](O)CN(Cc1ccc(-c2ccccn2)cc1)NC(=O)[C@@H](NC(=O)OC)C(C)C)C(C)C | 2.7 | 2.2 |  |  |  |  |  |  |  |  |
